Results from ChEMBL document CHEMBL3352362, “Discovery of a novel, first-in-class, orally bioavailable azaindole inhibitor (VX-787) of influenza PB2” (J Med Chem, 2014).

Legend:
[1] = tested on: Influenza A virus; assay: Antiviral activity against Influenza A virus (A/Puerto Rico/8/1934(H1N1)) infected in cells assessed as reduction in multiplication of virus-specific RNA molecules using branched-chain DNA; type: functional
How it was run: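 Viral RNA replication in infected cells quantified by the bDNA QuantiGene method with strand-specific probes for positive- or negative-strand RNA. EC90 is the compound concentration giving viral RNA levels equal to 10% of control wells.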

[2] = tested on: Influenza A virus; assay: Antiviral activity against Influenza A virus (A/Puerto Rico/8/1934(H1N1)) infected in MDCK cells assessed as cell protection after 72 hrs by cytopathic effect assay; type: functional, organism-based
How it was run: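 MDCK cells incubated with test compound and influenza A virus for 72 h (3-day CPE format). Cell viability read by an ATP end point. EC50 is the concentration giving 50% cell protection; mean of N = 3 or greater.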

[3] = biological target: Polymerase basic protein 2 (Influenza A virus (strain A/Puerto Rico/8/1934 H1N1), UniProt P03428); assay: Binding affinity to influenza A virus (A/Puerto Rico/8/1934(H1N1)) PB2 by competition binding fluorescence polarization (FP) assay
How it was run: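 Fluorescence polarization competition binding assay measuring affinity for the cap-binding domain of the PB2 subunit.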

[4] = AUC in mouse at 30 mg/kg; type: ADME, organism-based; parameters: dose 30 mg/kg; settings: plasma
[5] = Cmax in mouse at 30 mg/kg; type: ADME, organism-based; parameters: dose 30 mg/kg; settings: in vivo
[6] = AUC in rat at 3 mg/kg, po; type: ADME, organism-based; parameters: dose 3 mg/kg, route oral; settings: plasma
[7] = Oral bioavailability in rat at 3 mg/kg; type: ADME, organism-based; settings: in vivo
[8] = Clearance in rat at 3 mg/kg, iv; type: ADME, organism-based; parameters: dose 3 mg/kg, route intravenous; settings: in vivo
[9] = Cmax in rat at 3 mg/kg, po; type: ADME, organism-based; parameters: dose 3 mg/kg, route oral; settings: in vivo
[10] = Half life in rat at 3 mg/kg, iv; type: ADME, organism-based; parameters: dose 3 mg/kg, route intravenous; settings: in vivo

Polymerase basic protein 2, sequence (P03428 whole entry, the tested form may be a part): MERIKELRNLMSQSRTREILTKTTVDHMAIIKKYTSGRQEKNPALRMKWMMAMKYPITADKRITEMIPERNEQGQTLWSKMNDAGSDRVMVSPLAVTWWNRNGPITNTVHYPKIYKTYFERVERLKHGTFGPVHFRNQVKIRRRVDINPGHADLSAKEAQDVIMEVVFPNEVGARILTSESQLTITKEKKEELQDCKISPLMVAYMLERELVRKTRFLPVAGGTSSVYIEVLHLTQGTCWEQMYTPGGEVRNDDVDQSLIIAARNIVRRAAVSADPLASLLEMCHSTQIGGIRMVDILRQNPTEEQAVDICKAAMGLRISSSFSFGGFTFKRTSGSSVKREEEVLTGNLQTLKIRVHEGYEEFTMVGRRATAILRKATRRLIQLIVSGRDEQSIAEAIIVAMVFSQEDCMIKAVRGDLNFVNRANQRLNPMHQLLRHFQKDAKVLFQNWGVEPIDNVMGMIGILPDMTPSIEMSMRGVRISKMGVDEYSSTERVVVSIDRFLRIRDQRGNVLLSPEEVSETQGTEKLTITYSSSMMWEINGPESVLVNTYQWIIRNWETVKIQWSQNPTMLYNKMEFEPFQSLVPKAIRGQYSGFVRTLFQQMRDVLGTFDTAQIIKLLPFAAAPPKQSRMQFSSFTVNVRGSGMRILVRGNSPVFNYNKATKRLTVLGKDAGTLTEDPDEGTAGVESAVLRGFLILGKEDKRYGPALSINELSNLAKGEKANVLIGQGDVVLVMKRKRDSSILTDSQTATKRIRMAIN

Cn1cncc1C(=O)N[C@@H]1CCC[C@H](Nc2nc(-c3c[nH]c4ncc(Cl)cc34)ncc2F)C1
EC90 [1]: 3 nM
EC50 [2]: 2 nM
Kd [3]: 20 nM

CC(=O)N1CCC[C@H](CNc2nc(-c3c[nH]c4ncc(Cl)cc34)ncc2F)C1
EC90 [1]: 540 nM
EC50 [2]: 400 nM
Kd [3]: 300 nM

O=C(CN1CCOCC1)N[C@@H]1CCC[C@H](Nc2nc(-c3c[nH]c4ncc(Cl)cc34)ncc2F)C1
EC90 [1]: 380 nM
EC50 [2]: 100 nM
Kd [3]: 200 nM

O=C(O)[C@H]1[C@@H]2CC[C@@H](C2)[C@@H]1Nc1nc(-c2c[nH]c3ncc(Cl)cc23)ncc1F (racemic)
EC90 [1]: 21 nM
EC50 [2]: 8 nM
Kd [3]: < 2 nM

N[C@@H]1CCCC[C@H]1Nc1nc(-c2c[nH]c3ncc(Cl)cc23)ncc1F
EC50 [2]: > 20000 nM
Kd [3]: 4900 nM

Cn1cncc1C(=O)N[C@@H]1CCC[C@H](Nc2nc(-c3c[nH]c4ncc(F)cc34)ncc2F)C1
AUC [4]: 19000 ng·h/mL
Cmax [5]: 13000 ng/mL
AUC [6]: 3700 ng·h/mL
EC90 [1]: 5 nM
bioavailability [7]: 100%
EC50 [2]: 2 nM
clearance [8]: 22 mL/min/kg
Cmax [9]: 600 ng/mL
half-life [10]: 2 h
Kd [3]: 90 nM

CC(=O)N[C@@H]1CCC[C@H](Nc2nc(-c3c[nH]c4ncc(Cl)cc34)ncc2F)C1
EC90 [1]: 25 nM
EC50 [2]: 36 nM
Kd [3]: 70 nM

O=C(O)[C@H]1CCCC[C@@H]1Nc1nc(-c2c[nH]c3ncc(Cl)cc23)ncc1F (racemic)
AUC [6]: 200 ng·h/mL
EC90 [1]: 187 nM
bioavailability [7]: 7%
EC50 [2]: 134 nM
clearance [8]: 16 mL/min/kg
Cmax [9]: 30 ng/mL
half-life [10]: 1 h
Kd [3]: < 2 nM

COCCC(=O)N1CCC[C@H](Nc2nc(-c3c[nH]c4ncc(Cl)cc34)ncc2F)C1
EC90 [1]: 320 nM
EC50 [2]: 13 nM
clearance [8]: 88 mL/min/kg
half-life [10]: 0.7 h
Kd [3]: 100 nM

COc1cnc2[nH]cc(-c3ncc(F)c(N[C@H]4CCC[C@@H](NC(=O)N5CCOCC5)C4)n3)c2c1
EC90 [1]: 170 nM
EC50 [2]: 95 nM

C[C@H](Nc1nc(-c2c[nH]c3ncc(Cl)cc23)ncc1F)C(=O)N(C)C
EC90 [1]: 1130 nM
EC50 [2]: 510 nM
Kd [3]: 100 nM

CN(C)C(=O)N[C@@H]1CCC[C@H](Nc2nc(-c3c[nH]c4ncc(F)cc34)ncc2F)C1
EC90 [1]: 6 nM
EC50 [2]: 2 nM
Kd [3]: 400 nM

CN(C)c1cnc2[nH]cc(-c3ncc(F)c(N[C@H]4CCC[C@@H](NC(=O)N5CCOCC5)C4)n3)c2c1
EC90 [1]: > 3000 nM
EC50 [2]: 1260 nM

O=C(N[C@@H]1CCC[C@H](Nc2nc(-c3c[nH]c4ncc(F)cc34)ncc2F)C1)N1CCOCC1
AUC [4]: 180000 ng·h/mL
Cmax [5]: 18200 ng/mL
AUC [6]: 1100 ng·h/mL
EC90 [1]: 12 nM
bioavailability [7]: 46%
EC50 [2]: 4 nM
clearance [8]: 22 mL/min/kg
Cmax [9]: 200 ng/mL
half-life [10]: 1.7 h
Kd [3]: 400 nM

O=C(N[C@@H]1CCC[C@H](Nc2nc(-c3c[nH]c4ncc(C(F)(F)F)cc34)ncc2F)C1)N1CCOCC1
EC90 [1]: 3 nM
EC50 [2]: 3 nM
clearance [8]: 81 mL/min/kg

Fc1cnc(-c2c[nH]c3ncc(Cl)cc23)nc1NC1CCCNC1 (stereo not drawn)
EC50 [2]: 1870 nM

CC(=O)N[C@H]1CCCC[C@@H]1Nc1nc(-c2c[nH]c3ncc(Cl)cc23)ncc1F
EC90 [1]: 1460 nM
EC50 [2]: 44 nM
Kd [3]: 100 nM

Fc1cnc(-c2c[nH]c3ncc(Cl)cc23)nc1NC1CCCCC1
EC90 [1]: 2370 nM
EC50 [2]: 1640 nM
Kd [3]: 300 nM

COCC[C@]1(C(=O)O)CCCC[C@@H]1Nc1nc(-c2c[nH]c3ncc(Cl)cc23)ncc1F (racemic)
EC90 [1]: 90 nM
EC50 [2]: 18 nM
Kd [3]: 9 nM

C[C@]1(C(=O)O)CCCC[C@@H]1Nc1nc(-c2c[nH]c3ncc(Cl)cc23)ncc1F (racemic)
AUC [4]: 2400 ng·h/mL
Cmax [5]: 1300 ng/mL
AUC [6]: 2200 ng·h/mL
EC90 [1]: 59 nM
bioavailability [7]: 82%
EC50 [2]: 11 nM
clearance [8]: 24 mL/min/kg
Cmax [9]: 200 ng/mL
half-life [10]: 3.2 h
Kd [3]: < 2 nM

N[C@H]1CCCC[C@@H]1Nc1nc(-c2c[nH]c3ncc(Cl)cc23)ncc1F
EC90 [1]: 2480 nM
EC50 [2]: 620 nM
Kd [3]: 90 nM

NC(=O)[C@H]1CCCC[C@@H]1Nc1nc(-c2c[nH]c3ncc(Cl)cc23)ncc1F (racemic)
EC90 [1]: 3130 nM
Kd [3]: 30 nM

O=C(O)[C@H]1C2CCC(CC2)[C@@H]1Nc1nc(-c2c[nH]c3ncc(Cl)cc23)ncc1F
AUC [4]: 10000 ng·h/mL
Cmax [5]: 3700 ng/mL
AUC [6]: 300 ng·h/mL
EC90 [1]: 1 nM
bioavailability [7]: 24%
EC50 [2]: 1 nM
clearance [8]: 32 mL/min/kg
Cmax [9]: 30 ng/mL
half-life [10]: 3.9 h
Kd [3]: < 5 nM

COCC(=O)N[C@@H]1CCC[C@H](Nc2nc(-c3c[nH]c4ncc(Cl)cc34)ncc2F)C1
EC90 [1]: 20 nM
EC50 [2]: 44 nM
Kd [3]: 70 nM

CCc1cnc2[nH]cc(-c3ncc(F)c(N[C@H]4CCC[C@@H](NC(=O)N5CCOCC5)C4)n3)c2c1
EC90 [1]: 260 nM
EC50 [2]: 25 nM

CC(O)C(=O)N[C@@H]1CCC[C@H](Nc2nc(-c3c[nH]c4ncc(Cl)cc34)ncc2F)C1 (stereo partly drawn)
EC90 [1]: 240 nM
EC50 [2]: 86 nM
Kd [3]: 400 nM

C[C@]1(C(=O)O)CCCC[C@@H]1Nc1nc(-c2c[nH]c3ncc(F)cc23)ncc1F
EC90 [1]: 140 nM
EC50 [2]: 18 nM
Kd [3]: < 2 nM

OC[C@H](O)CN1CCC[C@H](Nc2nc(-c3c[nH]c4ncc(Cl)cc34)ncc2F)C1
AUC [4]: 6500 ng·h/mL
Cmax [5]: 1200 ng/mL
EC90 [1]: 360 nM
EC50 [2]: 270 nM
clearance [8]: 56 mL/min/kg
half-life [10]: 2.3 h
Kd [3]: 400 nM

O=C(NC1CCOCC1)N[C@@H]1CCC[C@H](Nc2nc(-c3c[nH]c4ncc(F)cc34)ncc2F)C1
EC90 [1]: 160 nM
EC50 [2]: 60 nM
Kd [3]: 400 nM

O=C(N[C@@H]1CCC[C@H](Nc2nc(-c3c[nH]c4ncccc34)ncc2F)C1)N1CCOCC1
EC90 [1]: 200 nM
EC50 [2]: 98 nM

Cc1cnc2[nH]cc(-c3ncc(F)c(N[C@H]4CCC[C@@H](NC(=O)N5CCOCC5)C4)n3)c2c1
EC90 [1]: 13 nM
EC50 [2]: 10 nM
clearance [8]: 78 mL/min/kg

NC(=O)CN1CCC[C@H](Nc2nc(-c3c[nH]c4ncc(Cl)cc34)ncc2F)C1
EC90 [1]: 20 nM
EC50 [2]: 81 nM
clearance [8]: 182 mL/min/kg
Kd [3]: 80 nM

CS(=O)(=O)N1CCCC[C@@H]1CNc1nc(-c2c[nH]c3ncc(Cl)cc23)ncc1F
EC90 [1]: 540 nM
EC50 [2]: 660 nM
clearance [8]: 152 mL/min/kg
half-life [10]: 0.4 h
Kd [3]: 100 nM

COCC(=O)N[C@@H]1CCC[C@H](Nc2nc(-c3c[nH]c4ncc(F)cc34)ncc2F)C1
EC90 [1]: 90 nM
EC50 [2]: 45 nM
Kd [3]: 200 nM

O=C(O)[C@H]1[C@H]2CC[C@H](C2)[C@@H]1Nc1nc(-c2c[nH]c3ncc(Cl)cc23)ncc1F (racemic)
EC90 [1]: 6 nM
EC50 [2]: < 2 nM
Kd [3]: < 2 nM

CC(=O)c1cnc2[nH]cc(-c3ncc(F)c(N[C@H]4CCC[C@@H](NC(=O)N5CCOCC5)C4)n3)c2c1
EC90 [1]: > 3000 nM
EC50 [2]: > 10000 nM

O=C(N[C@@H]1CCC[C@H](Nc2nc(-c3c[nH]c4ncc(Cl)cc34)ncc2F)C1)N1CCOCC1
EC90 [1]: 5 nM
EC50 [2]: 2 nM
clearance [8]: 59 mL/min/kg
Kd [3]: 500 nM

Fc1cnc(-c2c[nH]c3ncc(Cl)cc23)nc1NC1CCCC1
EC90 [1]: > 10000 nM
EC50 [2]: > 20000 nM
Kd [3]: 700 nM
